Laboratory results as given in ChEMBL document CHEMBL1125564, “Selective, centrally acting serotonin 5-HT2 antagonists. 2. Substituted 3-(4-fluorophenyl)-1H-indoles” (J Med Chem, 1992).

How the values were obtained:
[1] = biological target: Serotonin 2 (5-HT2) receptor (Rattus norvegicus, UniProt P30994+P08909+P14842); assay: Displacement of [3H]ketanserin from 5-hydroxytryptamine 2 receptor in rat cortical membranes; type: cell membranes, Membrane
In short: (§1)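 Two full concentration curves per compound, five concentrations in triplicate covering three decades. IC50 read from log-concentration curves, given as logarithmic mean of at least two determinations. Ratios beyond 3 × SD prompted extra runs, with outliers discarded.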

[2] = biological target: T1, Alpha-1A adrenergic receptor (Rattus norvegicus, UniProt P43140); assay: Displacement of [3H]prazosin from Alpha-1 adrenergic receptor in whole rat brain membranes; type: cell membranes; in short: as §1
T1 sequence (P43140 whole entry): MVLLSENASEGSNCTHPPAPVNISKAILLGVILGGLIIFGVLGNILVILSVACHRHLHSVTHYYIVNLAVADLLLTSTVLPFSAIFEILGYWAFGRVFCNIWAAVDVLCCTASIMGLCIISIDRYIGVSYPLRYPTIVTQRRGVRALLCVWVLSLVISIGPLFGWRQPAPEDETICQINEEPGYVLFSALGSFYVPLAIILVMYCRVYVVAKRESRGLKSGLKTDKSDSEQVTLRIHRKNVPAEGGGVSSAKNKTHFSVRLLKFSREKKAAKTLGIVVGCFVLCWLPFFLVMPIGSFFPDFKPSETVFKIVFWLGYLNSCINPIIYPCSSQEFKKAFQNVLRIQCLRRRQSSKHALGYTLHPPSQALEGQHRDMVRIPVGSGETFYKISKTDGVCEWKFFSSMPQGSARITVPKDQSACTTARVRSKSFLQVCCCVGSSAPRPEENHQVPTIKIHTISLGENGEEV

D(2) dopamine receptor = D(2) dopamine receptor (Rattus norvegicus, UniProt P61169); assay: Displacement of [3H]spiperone from Dopamine receptor D2 rat striatal membranes; type: cell membranes, Membrane; in short: as §1
Sequence of D(2) dopamine receptor (P61169 whole entry): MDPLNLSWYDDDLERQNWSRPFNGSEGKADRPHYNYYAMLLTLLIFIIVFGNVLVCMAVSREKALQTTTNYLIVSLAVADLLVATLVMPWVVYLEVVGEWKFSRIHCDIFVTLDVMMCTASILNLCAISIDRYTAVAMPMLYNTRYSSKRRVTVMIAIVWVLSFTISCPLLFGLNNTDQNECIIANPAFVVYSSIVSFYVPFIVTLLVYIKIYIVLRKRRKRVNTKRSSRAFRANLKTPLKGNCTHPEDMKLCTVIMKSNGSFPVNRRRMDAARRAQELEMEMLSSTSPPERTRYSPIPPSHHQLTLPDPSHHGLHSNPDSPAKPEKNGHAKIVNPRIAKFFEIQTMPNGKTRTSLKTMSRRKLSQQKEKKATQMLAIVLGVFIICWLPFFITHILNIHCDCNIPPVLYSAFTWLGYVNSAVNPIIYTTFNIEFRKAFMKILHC

Rattus norvegicus [3] = assay: Compound was evaluated for the inhibition of quipazine-induced head twitches after 2 hr (administered subcutaneously); type: functional; details: sc
In short: (§2)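 Male Wistar rats (Mol:Wist, SPF, 170–270 g), at least four per dose, dosed sc or po 2 or 24 h before quipazine (15 μmol/kg, sc). Head twitches counted 30–40 min after quipazine and expressed as percent of a quipazine-treated control group. ED50 by log-probit analysis.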

Rattus norvegicus [4] = assay: Compound was evaluated for the inhibition of quipazine-induced head twitches after 24 hr (administered perorally); type: functional; details: po; in short: as §2
Rattus norvegicus [5] = assay: Compound was evaluated for the inhibition of quipazine-induced head twitches after 24 hr (administered subcutaneously); type: functional; details: sc; in short: as §2
Rattus norvegicus [6] = assay: Compound was evaluated for the inhibition of pergolide-induced reactions after 2 hr (administered subcutaneously); type: functional; details: sc
In short: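 Male Wistar rats with unilateral 6-OHDA lesions; test compound given sc 2 h before pergolide (0.05 μmol/kg, sc) to induce contralateral circling. Each dose scored as percent of the rat's mean control sessions 1 week before and 1 week after the test, at least four rats per dose. ED50 by log-probit analysis.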

| SMILES | IC50 [1] [nM] | IC50 [2] [nM] | IC50 (D(2) dopamine receptor) [nM] | ED50 (Rattus norvegicus [3]) [µmol/kg] | ED50 (Rattus norvegicus [4]) [µmol/kg] | ED50 (Rattus norvegicus [5]) [µmol/kg] | ED50 (Rattus norvegicus [6]) [µmol/kg] |
| --- | --- | --- | --- | --- | --- | --- | --- |
| Cc1ccc2c(c1)c(-c1ccc(F)cc1)cn2C1CCN(C)CC1 | 4.5 | 190 |  |  |  |  |  |
| Cc1ccc2c(c1)c(-c1ccc(F)cc1)cn2C1=CCN(CCN2CCNC2=O)CC1 | 1.5 | 24 | 280 |  |  |  |  |
| Cc1ccc2c(c1)c(-c1ccc(F)cc1)c(C)n2C1=CCN(CCN2CCNC2=O)CC1 | 2.8 | 1000 |  |  |  |  |  |
| Cc1ccc2c(c1)c(-c1ccc(F)cc1)c(C)n2C1CCN(CCN2CCNC2=O)CC1 | 3.4 | 2300 |  | 0.096 | 0.038 | 0.0041 | > 23 |
| O=C1NCCN1CCN1CCC(n2cc(-c3ccc(F)cc3)c3ccccc32)CC1 | 3.1 | 6.3 |  |  |  |  |  |
| Cc1cccc2c(-c3ccc(F)cc3)cn(C3CCN(CCN4CCNC4=O)CC3)c12 | 3.6 | 23 | 370 |  |  |  |  |
| O=C1NCCN1CCN1CCC(n2cc(-c3ccc(F)cc3)c3ccc(Cl)cc32)CC1 | 1.9 | 11 |  | 0.3 |  | 0.68 | 9.3 |
| Cc1ccc2c(c1)c(-c1ccc(F)cc1)cn2N1CCN(C)CC1 | 15 | 500 |  |  |  |  |  |
| O=C1NCCN1CCN1CCC(n2cc(-c3ccc(F)cc3)c3cc(Cl)ccc32)CC1 | 5.7 | 67 |  |  |  |  |  |
| Cc1ccc2c(c1)c(-c1ccc(F)cc1)cn2C1CCN(CCNC(=O)N(C)C)CC1 | 2.3 | 89 |  |  |  |  |  |
| Cc1cccc2c(-c3ccc(F)cc3)cn(C3=CCN(CCN4CCNC4=O)CC3)c12 | 5.8 | 27 | 530 |  |  |  |  |
| Cc1ccc2c(c1)c(-c1ccc(F)cc1)cn2C1CCN(CCN2CCN(C(C)C)C2=O)CC1 | 2.7 | 280 |  | 0.062 | 0.019 | 0.014 | > 18 |
| Cc1cccc2c1c(-c1ccc(F)cc1)cn2C1CCN(CCN2CCNC2=O)CC1 | 7.9 | 34 | 200 |  |  |  |  |
| Cc1ccc2c(c1)c(-c1ccc(F)cc1)cn2C1CCN(CCN2CCNC2=O)CC1 | 1.6 | 71 |  | 0.019 | 0.0041 | 0.0081 | > 24 |
| Cc1ccc2c(c1)c(-c1ccc(F)cc1)c(C)n2C1CCN(C)CC1 | 5.3 | 2700 |  | 0.25 | 0.046 | 0.028 | > 30 |
| CC(C)N1CCN(CCN2CCC(c3cn(-c4ccc(F)cc4)c4cc(Cl)ccc34)CC2)C1=O |  | 70 |  |  |  |  |  |
| CNC(=O)N(C)CCN1CCC(n2cc(-c3ccc(F)cc3)c3cc(C)ccc32)CC1 | 2.2 | 54 | 1200 | 0.036 | 0.004 | 0.0021 | > 22 |
| O=C1NCCN1CCN1CCC(n2cc(-c3ccc(F)cc3)c3cc(F)ccc32)CC1 | 3.2 | 19 |  |  |  |  |  |
| O=C1NCCN1CCN1CCC(c2cn(-c3ccc(F)cc3)c3ccc(Cl)cc23)CC1 [SERTINDOLE] |  | 3.4 |  |  |  |  |  |
| O=C1NCCN1CCN1CCC(n2cc(-c3ccc(F)cc3)c3cc(C(F)(F)F)ccc32)CC1 | 9.3 | 190 | 2500 |  |  |  |  |
